Experimental data from publication PMC2645950 (Journal of medicinal chemistry, 2008).
Changes are numbered by the printed parent chain.

What was measured:
[1] = molecular target: T1, human alkyltransferase (wild type) (Homo sapiens, UniProt P16455); conditions: cited from earlier work
T1 sequence (P16455 1-207): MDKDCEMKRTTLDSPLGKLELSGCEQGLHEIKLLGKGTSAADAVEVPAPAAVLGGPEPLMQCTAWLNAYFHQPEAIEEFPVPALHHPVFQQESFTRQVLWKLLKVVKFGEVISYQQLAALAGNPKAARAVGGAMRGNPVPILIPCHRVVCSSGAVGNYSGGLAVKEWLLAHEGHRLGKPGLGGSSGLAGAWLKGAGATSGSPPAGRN

alkyltransferase = conditions: BG free base; cited from earlier work
[2] = molecular target: T1, human alkyltransferase (wild type); assay: Inactivation of purified recombinant human alkyltransferase in vitro; format: biochemical; conditions: for less effective than BG: ortho-substituted BG derivatives
[3] = Stability in aqueous solution; format: physicochemical; conditions: for rearrangement to N^6-substituted 2-aminoadenine in heated water: heating
[4] = molecular target: T2, S159A mutant alkyltransferase (Homo sapiens, UniProt P16455, S159A); assay: Inactivation of purified S159A mutant alkyltransferase in vitro; format: biochemical; conditions: 30 min at 37°C
T2 sequence (P16455 1-207 S159A): T1 sequence (P16455 1-207) with S159A

Solubility = format: physicochemical; conditions: at physiological pH
HT29 cells = assay: Sensitization of HT29 cells to killing by BCNU; format: cell-based, human; conditions: 2 h exposure prior to 40 μM BCNU; colony forming assay
Summary of the method: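 HT29 cells in RPMI 1640 with 10% FBS. 24 h after plating, cells get test compound at varied concentrations for 2 h, then 40 μM BCNU for 2 h. Medium is then replaced with inhibitor-containing, BCNU-free medium for 16–18 h. Cells are replated at 250–1000 per 25 cm2 flask and grown 8 days. Colonies are saline-washed, stained with 0.5% crystal violet in ethanol, and counted.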

Structure (SMILES): Nc1nc(OCc2ccccc2)c2nc[nH]c2n1 [BG, O^6-Benzylguanine]
- enhancement of inactivation of alkyltransferase by the presence of DNA [1]: 3–4 fold
- rate constant for the reaction (alkyltransferase): ~600 M⁻¹ s⁻¹

Structure (SMILES): NCc1ccccc1COc1nc(N)nc2nc[nH]c12 [Compound 3, O^6-[2-(Aminomethyl)benzyl]guanine]
- less effective than BG [2]: > 200 fold
- half life of rearrangement of 3 to 7 ([3]; aqueous solution, 37°C (0.1 M sodium phosphate buffer pH 7.4, followed by UV, first order kinetics)): 51 h

Structure (SMILES): NCc1ccc(COc2nc(N)nc3nc[nH]c23)cc1 [Compound 1, O^6-[4-(Aminomethyl)benzyl]guanine]
- IC50 ([4]; ED50 + DNA, + DNA): 0.028 µM
- IC50 ([4]; ED50 No DNA, no DNA): 0.16 µM
- rearrangement to N^6-substituted 2-aminoadenine in heated water [3]: not observed

Structure (SMILES): Cc1ccccc1COc1nc(N)nc2nc[nH]c12 [Compound 6, O^6-[2-(Methyl)benzyl]guanine]
- less effective than BG [2]: > 200 fold

Structure (SMILES): Nc1nc(NCc2ccccc2CO)c2[nH]cnc2n1 [Compound 7, N^6-[2-(Hydroxymethyl)benzyl]-2-aminoadenine]
- inhibition at 1000 µM ([2]; read-out: inhibition of alkyltransferase): < 10%

Structure (SMILES): NCc1cccc(COc2nc(N)nc3nc[nH]c23)c1 [Compound 2, O^6-[3-(Aminomethyl)benzyl]guanine]
- solubility relative to BG (Solubility): approx. 1000 times
- sensitizing HT29 cells to BCNU (HT29 cells): much more effective than compound 1
- rearrangement to N^6-substituted 2-aminoadenine in heated water [3]: not observed
